From ChEMBL document CHEMBL2380204, “Discovery of a new HIV-1 inhibitor scaffold and synthesis of potential prodrugs of indazoles” (Bioorg Med Chem Lett, 2013)
≈ marks a conversion by molar mass, not a printed value.

What was measured:
[1] = system: Plasma; assay: Prodrug activation in 80% phosphate buffered human plasma assessed as compound remaining after 40 mins at pH 7.4; format: cell-free; details: pH 7.4, 40 min
Summary of the method: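 Incubated in phosphate-buffered 80% human plasma at pH 7.4 and 37 °C. Percent of compound remaining measured at 40 min, along with time-dependent formation of the parent indazole.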

[2] = Aqueous solubility in phosphate buffer at pH 7.4; format: physicochemical
Summary of the method: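 Aqueous solubility measured in phosphate buffer at pH 7.4 as a preliminary screen. Reported in µM.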

[3] = Chemical stability in phosphate buffer after 40 mins at pH 7.4; format: physicochemical; details: pH 7.4, 40 min
Summary of the method: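 Compound incubated in phosphate buffer at pH 7.4 and 37 °C for 40 min. Hydrolysis monitored.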

[4] = system: Human immunodeficiency virus 1; assay: Antiviral activity against 0.0005 MOI Human immunodeficiency virus 1 NL43 infected in human MT4 cells assessed as protection against virus-induced cytopathicity after 4 days by WST1 assay; format: functional, organism-based; details: Human immunodeficiency virus 1, NL43, MT4, 96 h
Summary of the method: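 Antiviral EC50 defined as 50% effective concentration. Values are the mean of two experiments, with SD normally under 20%.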

[5] = Therapeutic index, ratio of TC50 for human MT4 cells to EC50 for Human immunodeficiency virus 1 NL43 infected in human MT4 cells; format: cell-based; details: read-out: TI
Summary of the method: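 Index calculated as TC50/EC50. TC50 and EC50 are each the mean of two experiments.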

[6] = Metabolic stability in mouse liver microsomes after 40 mins by LC-MS/MS analysis; format: ADME, Microsome; details: read-out: Stability
[7] = Cytotoxicity against human MT4 cells by WST1 assay; format: cell-based; details: read-out: TC50 (the source's name)
Summary of the method: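 TC50 defined as 50% toxic concentration. Values are the mean of two experiments, with SD normally under 20%.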

| Structure (SMILES) | Stability [1] | solubility [2] [µM] | Stability [3] | EC50 [4] [µM] | selectivity ratio [5] | remaining at 40 min [6] [%] | CC50 [7] [µM] |
| --- | --- | --- | --- | --- | --- | --- | --- |
| O=C(O)c1ccccc1C(=O)OCn1ncc2cc(Nc3ncc(-c4ccc(Cl)cc4)o3)ccc21 | Stable | 66 (≈ 32.3 µg/mL) |  |  |  |  |  |
| O=C(O)CCC(=O)OCn1ncc2cc(Nc3ncc(-c4ccc(Cl)cc4)o3)ccc21 | 35% | 60 (≈ 26.5 µg/mL) | Stable |  |  |  |  |
| O=[N+]([O-])c1ccc(N2CCCC(Nc3ccc4[nH]ncc4c3)C2)c(F)c1 (configuration not stated) |  |  |  | 13 | 10 |  |  |
| COc1cccc(-c2nc(Nc3ccc4[nH]ncc4c3)c3c(F)cccc3n2)c1 |  |  |  | 11 | 10 |  |  |
| O=C(NCc1ccc([N+](=O)[O-])cc1F)Nc1ccc2[nH]ncc2c1 |  |  |  | 6 | 15 |  |  |
| c1ccc(-c2cnc(Nc3ccc4[nH]ncc4c3)o2)cc1 |  |  |  | 2 | > 45 | 9 | > 90 |
| Clc1ccccc1-c1cnc(Nc2ccc3[nH]ncc3c2)o1 |  |  |  | 9 | > 11 |  | > 100 |
| Clc1cccc(-c2cnc(Nc3ccc4[nH]ncc4c3)o2)c1 |  |  |  | 54 | > 1.9 |  | > 100 |
| Clc1ccc(-c2cnc(Nc3ccc4[nH]ncc4c3)o2)cc1 |  | 0.2 (≈ 0.0621 µg/mL) |  | 3 | > 30 | 83 | > 90 |
| COc1ccccc1-c1cnc(Nc2ccc3[nH]ncc3c2)o1 |  |  |  | 100 | > 1 |  | > 100 |
| COc1cccc(-c2cnc(Nc3ccc4[nH]ncc4c3)o2)c1 |  |  |  | 2 | > 45 |  | > 90 |
| COc1ccc(-c2cnc(Nc3ccc4[nH]ncc4c3)o2)cc1 |  |  |  | 100 | > 1 |  | > 100 |
| c1cc2[nH]ncc2cc1Nc1ncc(-c2ccc3c(c2)OCO3)o1 |  |  |  | 2.7 | 31 |  | 83 |
| COc1cc(-c2cnc(Nc3ccc4[nH]ncc4c3)o2)ccc1Cl |  |  |  | 1.5 | 53 |  | 80 |
| Clc1ccc(-c2cnc(Nc3ccc4[nH]ncc4c3)o2)cc1Cl |  |  |  | 35 | > 2.9 |  | > 100 |
| COc1ccc(-c2cnc(Nc3ccc4[nH]ncc4c3)o2)cc1OC |  |  |  | 0.42 | 50 |  | 21 |
